# AF4-AF9 inh – blocks AF4 peptide binding to human AF9 | inhibition, % at 10 µM | AlphaScreen, biotin-AF4 peptide binding to FLAG-AF9 | AID 651704 | P42568 | 350,000 compounds, 0.47% hits;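 active = every replicate reaching a set inhibition limit, whatever the replicate mean, cut at about 25% in these data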;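 note: 0% = plate neutral control median and 100% = total signal loss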
# PDI turbidity – blocks human protein disulfide isomerase activity. P07237. PDI insulin aggregation turbidity, A650, 90 min. inhibition, % at 10 µM. 350,000 compounds, 0.052% hits. AID 588391;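 active = mean inhibition across replicates of 30% or more, whatever share of single replicates reach that level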
# FGF22 binding-1 – binders of recombinant human FGF22 by thermal shift; SYPRO orange fluorescence; percent of sucrose octasulfate shift, DMSO zero; activity (Tm shift, normalised), % at 9.99 µM; 340,000 compounds, 1.5% hits; AID 651658; Q9HCT0;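 active = mean Tm shift, scaled 0 neutral to 100 positive control, at about 1.3% or above, every replicate too, limit read from the data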
# ARNT-TACC3 inh – disruptors of human ARNT/TACC3 interaction; Q9Y6A5; AlphaScreen His-ARNT PAS-B/GST-TACC3 binding, luminescence; TACC3 fragment carries E629A point mutation; inhibition, % at 9.99 µM; 390,000 compounds, 0.66% hits;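 active = mean inhibition of replicates at least 50% and at least half of replicates each reaching 50%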;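 note: 0% = complete ARNT plus TACC3 wells and 100% = ARNT alone without TACC3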
# ERp5 inh – inhibitors of human ERp5. 350,000 compounds, 0.05% hits. ERp5 insulin aggregation, absorbance 650 nm, 90 min. inhibition, % at 9.99 µM;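 active = mean replicate inhibition above about 25%, with every replicate also reaching it, limit read from the data, passing the limit was not always enough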
# Target sequence (Q15084 whole entry, looked up): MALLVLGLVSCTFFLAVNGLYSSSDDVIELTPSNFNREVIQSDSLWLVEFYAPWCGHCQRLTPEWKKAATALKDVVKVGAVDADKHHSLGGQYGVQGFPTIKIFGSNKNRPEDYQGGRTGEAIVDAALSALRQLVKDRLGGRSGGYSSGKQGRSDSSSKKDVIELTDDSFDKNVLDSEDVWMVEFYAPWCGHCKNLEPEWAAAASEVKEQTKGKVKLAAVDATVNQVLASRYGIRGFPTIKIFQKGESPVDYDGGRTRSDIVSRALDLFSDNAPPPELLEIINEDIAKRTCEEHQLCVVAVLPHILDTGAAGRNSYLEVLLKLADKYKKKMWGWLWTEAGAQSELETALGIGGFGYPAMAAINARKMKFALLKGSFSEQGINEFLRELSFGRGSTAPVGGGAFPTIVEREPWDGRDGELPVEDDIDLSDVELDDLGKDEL
# FN deposition inh – fibronectin deposition inhibition; 350,000 compounds, 0.086% hits; AID 743247; AH1F fibroblasts, Alexa488-fibronectin deposition fluorescence, overnight; inhibition, % at 12.6 µM;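 active = mean inhibition across replicates of 30% or more, regardless of how many single replicates reach that level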;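 note: positive control wells lacked labelled fibronectin entirely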
#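 Material: AH1F fibroblasts assembling fluorescent fibronectin matrix; amount: 10000 AH1F cells/well; medium: DMEM, 2% serum; reagent: Alexa488-fibronectin, 24 nM final in well; dosing: single compound dose, delivered by pin transfer; incubation: 1 h adhesion, overnight exposure; detection: fluorescence after three HBSS washes, excitation 485 nm, emission 525 nm; measure: fibronectin deposition inhibition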
# FGF22 binding-2 – binds human FGF22 shifting its melting temperature; 1,000 compounds, 2% hits; thermal shift activity, °C (ΔTm) at 38 µM; recombinant FGF22 thermal shift, SYPRO orange fluorescence; shares compounds with FGF22 binding-1;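 active = fitted rise in melting shift crosses a set limit at or below the top valid dose tested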
# FGF22 TSA DP – binders of human FGF22 by thermal shift; 50 tested, under 10 active; Tm shift (activity), % at 38 µM; Thermal shift assay, SYPRO orange, melting temperature shift; shares compounds with FGF22 binding-1;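 active = compounds whose fitted dose curve of melting temperature shift rises past a set threshold within the tested doses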
# SYPRO no-protein – counter-screen for FGF22 binders: compound-only thermal shift, no protein. shares compounds with FGF22 binding-1. compound-only SYPRO orange thermal shift counter-screen. AC50, µM (series often up to 38 µM). 1,000 compounds, 2% hits. AID 743019;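 active = rising signal whose fitted curve reaches the 0.54 level within the top valid dose, showing a melting point, actives reach about 13 µM in these data; inactive = the rest, including activity in the opposite direction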; note: value is where the raw curve crosses a fixed level and not half-maximal
# * = called active by the depositor; i = inactive; . = not tested or not shown; ! = not confirmed by another sample; [ ] = another dose, or the depositor's remark. An excerpt weighted towards active compounds, which were near 2.1% of everything screened.
SMILES,AF4-AF9 inh,PDI turbidity,FGF22 binding-1,ARNT-TACC3 inh,ERp5 inh,FN deposition inh,FGF22 binding-2,FGF22 TSA DP,SYPRO no-protein
C[C@@H]1CN([C@H](C)CO)S(=O)(=O)c2ccc(C#CCN(C)C)cc2O[C@@H]1CN(C)Cc1ccccc1F,6.4,13.2,4.7*!,7.8,5.2,-3.7,0.15,.,i
COc1ccc(N(CC(=O)N/N=C/c2ccc(OC)c(OC)c2)S(=O)(=O)c2ccccc2)cc1,6.9,-6.6,1.5*,2.7,1.8,-1.0,0.151,.,i
Cc1noc(C)c1NC(=O)N[C@@H]1C=C[C@H](CC(=O)Nc2ccc(-c3ccccc3)cc2)O[C@@H]1CO,0.2,.,1.9*,.,.,-12.1,0.018[42 µM],.,i
CC(C)C[C@@H](CN(C)N=O)N(C[C@H](Cc1ccccc1)N(CCc1ccccc1)N=O)N=O,-7.7,-2.1,1.6*,-0.9,2.9,8.4,0.029,.,i
C[C@H]1CN([C@@H](C)CO)C(=O)c2cc(NC(=O)c3ccncc3)ccc2O[C@@H]1CN(C)S(=O)(=O)c1cn(C)cn1,-3.4,.,1.4*,-7.2,1.9,.,0.058,.,i
O=C(N/N=C/c1c[nH]c2ccccc12)c1cccc(Cl)c1,6.1,4.5,2.8*,9.0,-0.8,4.3,.,-0.5,i
COc1ccc(-c2ccc([C@H]3[C@H](CO)N4CCCCN(C(=O)c5ccc6c(c5)OCO6)C[C@@H]34)cc2)cc1,1.1,.,1.4*,1.9,0.3,.,0.037[42 µM],.,i
CCN(CC)C(=O)c1cc(Cl)ccc1NC(=O)c1ccco1,0.5,1.5,-0.2,-5.5,1.9,-2.8,.,.,.
O=C(N/N=C/c1ccc(O)c(O)c1)N/N=C/c1ccc(O)c(O)c1,-3.8,-20.7,1.4*,21.5,1.8,2.1,0.132,.,i
COc1cccc(NC(=O)N2C[C@@H](O)COC[C@@H]3O[C@@H](CC(=O)NC4Cc5ccccc5C4)CC[C@H]32)c1,-0.5,.,0.1,-0.9,-1.2,-3.1,.,.,.
COC(=O)c1cn(NC(=O)Cc2ccccc2OC)c(=O)c2ccccc12,-1.9,0.0,2.1*,-9.4,2.5,-3.9,0.046,.,i
CC(C)c1c(C(=O)N/N=C/c2c[nH]c3ccccc23)nnn1-c1nonc1N,6.2,-1.4,2.3*,5.6,-1.1,1.0,.,0.7,i
Cc1cc(C(=O)OC2CCOC2=O)c2ccccc2n1 (centres undefined),.,-8.7,.,21.3,.,.,.,.,.
O=C(N/N=C/c1c[nH]c2ccccc12)c1ccc(O)c(O)c1,9.4,6.9,2.4*,11.5,1.3,-2.6,-0.034,0.2,i
COc1ccc(NC(=O)N(C)C[C@H]2Oc3ccc(NC(=O)CCC(F)(F)F)cc3CC(=O)N([C@@H](C)CO)C[C@H]2C)cc1,-0.1,.,0.5,0.3,6.3,5.1,.,.,.
COc1ccc(CCC(C)NC(=O)Cc2ccc(OC)c(OC)c2)c(OC)c1 (centres undefined),-3.4,-4.4,28.9*,-8.0,-0.1,-9.6,0.073,.,i
CN1C(=O)c2cc(NC(=O)Cc3cccs3)ccc2OC[C@H]2O[C@H](CC(=O)O)CC[C@@H]21,-0.7,.,-0.3,4.0,0.6,-25.0,.,.,.
CN1C(=O)c2cc(NC(=O)c3cccs3)ccc2OC[C@@H]2O[C@@H](CC(=O)O)CC[C@H]21,-1.8,.,-0.1,3.4,-4.8,13.0,.,.,.
Cc1ccc(NC(=O)c2ccc(S(=O)(=O)NCc3cccnc3)cc2)c(C)c1,2.5,-4.5,1.6*,.,-1.2,-3.5,0.067,.,i
Cc1ccc(-c2nnc(NCc3ccccc3)c3ccccc23)cc1,-5.0,2.7,-0.1,-1.4,1.1,-18.2,.,.,.
CC(=O)Oc1ccc(C(=O)Nc2ccccc2C(=O)N2CCCC2)cc1,-8.7,2.3,0.0,0.0,-6.7,-5.9,.,.,.
COCCNC(=O)COC(=O)/C=C/c1cnc2ccccc2n1,.,2.8,.,-0.4,.,-15.2,.,.,.
O=C(c1ccccc1)N1CC2(C1)[C@H](c1ccccc1)[C@H](CO)N2Cc1cc(F)ccc1F,0.4,.,1.3*,.,-0.5,.,0.152[42 µM],.,i

# Screening results deposited in PubChem BioAssay by Broad Institute.
